Data reported in ChEMBL document CHEMBL1135063, “Cytotoxic and antibacterial activity of 2-oxopurine derivatives” (Bioorg Med Chem Lett, 2002).
In brackets after ≈: the same amount, converted by molar mass.

Tests used:
[1] = system: K562; assay: Cytotoxicity against chronic myelogenous leukemia cell line K-562 was determined by measuring [3H]thymidine incorporation after 48 h; format: functional, cell-based; conditions: Homo sapiens
Procedure, shortened: (§1)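 K-562 cells in RPMI 1640 with 10% FCS, 2 mM L-glutamine and kanamycin, humidified 5% CO2. Log-phase cells seeded at 2 × 10^4 cells/mL and exposed to compound (DMSO, 0.05% final) over a 10 to 0.078 range for 48 h. Cells were then pulsed 2 h with [3H]-thymidine, filter-harvested and cell-associated radioactivity counted. Percent inhibition or IC50 is reported with SD.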

[2] = system: K562; assay: Cytotoxicity against chronic myelogenous leukemia cell line K-562 was determined by measuring [3H]thymidine incorporation at a concentration of 1.25 ug/mL after 48 h; format: functional; conditions: Homo sapiens; procedure, shortened: as §1
[3] = system: K562; assay: Cytotoxicity against chronic myelogenous leukemia cell line K-562 was determined by measuring [3H]thymidine incorporation at a concentration 10 ug/mL after 48 h; format: functional; conditions: Homo sapiens; procedure, shortened: as §1
[4] = system: K562; assay: Cytotoxicity against chronic myelogenous leukemia cell line K-562 was determined by measuring [3H]thymidine incorporation at a concentration of 10 ug/mL after 5 h; format: functional; conditions: Homo sapiens
Procedure, shortened: (§2)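 K-562 cells in RPMI 1640 with 10% FCS, 2 mM L-glutamine and kanamycin, 5% CO2. Log-phase cells seeded at 4 × 10^4 cells/mL and exposed to compound (DMSO, 0.05% final) over a 10 to 0.078 range for 5 h. Cells were then pulsed 2 h with [3H]-thymidine, harvested onto fiberglass filters and counted. IC50 is the concentration inhibiting incorporation by 50%. Values are given with SD.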

[5] = system: K562; assay: Concentration that reduces [3H]thymidine incorporation by 50% in chronic myelogenous leukemia cell line K-562 after 5 h; format: functional, cell-based; conditions: Homo sapiens; procedure, shortened: as §2
[6] = system: K562; assay: Cytotoxicity against chronic myelogenous leukemia cell line K-562 was determined by measuring [3H]thymidine incorporation at a concentration of 1.00 ug/mL after 5 h; format: functional; conditions: Homo sapiens; procedure, shortened: as §2
[7] = system: K562; assay: Cytotoxicity against chronic myelogenous leukemia cell line K-562 determined using [3H]thymidine incorporation at a concentration 10 ug/mL after 48 h; format: functional; conditions: Homo sapiens; procedure, shortened: as §1
[8] = system: K562; assay: Cytotoxicity against chronic myelogenous leukemia cell line K-562 determined using [3H]thymidine incorporation at a concentration of 1.00 ug/mL after 48 h; format: functional; conditions: Homo sapiens; procedure, shortened: as §1
[9] = system: Lacticaseibacillus casei; assay: Tested for antibacterial activity against Lactobacillus casei; format: functional
[10] = system: Mycobacterium tuberculosis; assay: Tested for percent inhibition against Mycobacterium tuberculosis at a concentration of 12.5 ug/mL; format: functional
Procedure, shortened: (§3)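 M. tuberculosis H37Rv (ATCC 27294) grown in BACTEC 12B medium; inhibition read out by Microplate Alamar Blue assay.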

[11] = system: K562; assay: Cytotoxicity against chronic myelogenous leukemia cell line K-562 was determined by measuring [3H]-thymidine incorporation at a concentration of 1.25 ug/mL after 5 h; format: functional; conditions: Homo sapiens; procedure, shortened: as §2
[12] = system: K562; assay: Cytotoxicity against chronic myelogenous leukemia cell line K-562 was determined by measuring [3H]thymidine incorporation at a concentration of 10 ug/mL after 48 h; format: functional; conditions: Homo sapiens; procedure, shortened: as §1
[13] = system: Mycobacterium tuberculosis; assay: Antibacterial activity was evaluated against Mycobacterium tuberculosis; format: functional; procedure, shortened: as §3
[14] = system: Mycobacterium tuberculosis; assay: Tested for percent inhibition against Mycobacterium tuberculosis at 12.5 ug/mL concentration; format: functional; procedure, shortened: as §3
[15] = system: K562; assay: Cytotoxicity against chronic myelogenous leukemia cell line K-562 was determined by measuring [3H]thymidine incorporation after 5 h; format: functional, cell-based; conditions: Homo sapiens; procedure, shortened: as §2
[16] = system: K562; assay: Cytotoxicity against chronic myelogenous leukemia cell line K-562 was determined by measuring [3H]thymidine incorporation at a concentration 1 ug/mL after 48 h; format: functional; conditions: Homo sapiens; procedure, shortened: as §1
[17] = system: K562; assay: Cytotoxicity against chronic myelogenous leukemia cell line K-562 was determined by measuring [3H]thymidine incorporation at a concentration of 1 ug/mL after 5 h; format: functional; conditions: Homo sapiens; procedure, shortened: as §2
[18] = system: Vero; assay: Tested for inhibition against Vero cells at 12.5 ug/mL; format: functional, cell-based; conditions: Chlorocebus sabaeus
[19] = system: Mycobacterium tuberculosis; assay: Tested for antibacterial activity against Mycobacterium tuberculosis; format: functional; procedure, shortened: as §3
[20] = system: K562; assay: Cytotoxicity against chronic myelogenous leukemia cell line K-562 was determined by measuring [3H]thymidine incorporation at a concentration of 1.00 ug/mL after 48 h; format: functional; conditions: Homo sapiens; procedure, shortened: as §1
[21] = system: Mycobacterium avium; assay: Tested for percent inhibition against Mycobacterium avium at 12.5 ug/mL; format: functional
[22] = system: Mycobacterium tuberculosis; assay: Tested for percent inhibition against Mycobacterium tuberculosis at 12.5 ug/mL; format: functional; procedure, shortened: as §3
[23] = system: Mycobacterium tuberculosis; assay: Tested for percent inhibition against Mycobacterium tuberculosis at concentration of 12.5 ug/mL; format: functional; procedure, shortened: as §3
[24] = system: Lacticaseibacillus casei; assay: Tested for inhibitory effect on Gram-positive bacterium; Lactobacillus casei; format: functional

SMILES | IC50 [1] [µg/mL] | inhibition at 1.25 µg/mL [2] [%] | inhibition at 10 µg/mL [3] [%] | inhibition at 10 µg/mL [4] [%] | IC50 [5] [µg/mL] | other results
CC1c2ncn(Cc3ccccc3)c2NC(=O)N1Cc1ccccc1 (configuration not stated) | 1.4 (≈ 4.21 µM) | 33 | 98 | 76.4 | 2.5 (≈ 7.52 µM) | –
O=C1Nc2c(ncn2Cc2ccccc2)C(C#Cc2ccccc2)N1Cc1ccccc1 (configuration not stated) | 0.8 (≈ 1.91 µM) | – | – | – | 1.4 (≈ 3.35 µM) | inhibition at 1 µg/mL [6]: 20%; inhibition at 10 µg/mL [7]: 100%; inhibition at 1 µg/mL [8]: 59%
O=c1nc2c(ncn2Cc2ccccc2)c(-c2ccco2)n1Cc1ccccc1 | – | – | – | – | – | MIC [9]: > 10 µg/mL; inhibition at 12.5 µg/mL [10]: 0%
O=c1nc2c(ncn2Cc2ccccc2)c(C#CC2CC2)n1Cc1ccccc1 | 0.2 (≈ 0.526 µM) | 100 | 97 | 98 | 0.4 (≈ 1.05 µM) | inhibition at 1.25 µg/mL [11]: 98%
O=C1Nc2c(ncn2Cc2ccccc2)C(C(F)(F)F)N1Cc1ccccc1 (configuration not stated) | 2 (≈ 5.18 µM) | 26 | 97 | 51 | 10 (≈ 25.9 µM) | inhibition at 1.25 µg/mL [11]: 15.4%
O=C1Nc2c(ncn2Cc2ccccc2)C(C#CC2CC2)N1Cc1ccccc1 (configuration not stated) | 1.3 (≈ 3.4 µM) | 42 | 98 | 90 | 1.6 (≈ 4.18 µM) | inhibition at 1.25 µg/mL [11]: 35%
O=C1Nc2c(ncn2Cc2ccccc2)C(c2ccccc2)N1Cc1ccccc1 (configuration not stated) | 0.2 (≈ 0.507 µM) | 85 | 90 | 69 | 5.1 (≈ 12.9 µM) | inhibition at 1.25 µg/mL [11]: 9.1%
O=c1nc2c(cn1Cc1ccccc1)ncn2Cc1ccccc1 | > 10 | 5.7 | – | 16 | > 10 | inhibition at 1.25 µg/mL [11]: 4.4%; inhibition at 10 µg/mL [12]: 37%
Clc1nc(-c2cccs2)c2ncn(Cc3ccccc3)c2n1 | – | – | – | – | – | MIC [13]: 1.56 µg/mL (≈ 4.77 µM)
O=c1nc2c(ncn2Cc2ccccc2)c(-c2ccccc2)n1Cc1ccccc1 | – | – | 70 | – | – | MIC [9]: > 10 µg/mL; inhibition at 12.5 µg/mL [14]: 0%
O=C1Nc2c(ncn2Cc2ccccc2)C(C#CC2CC2)(C(F)(F)F)N1Cc1ccccc1 (configuration not stated) | 0.2 (≈ 0.444 µM) | 99 | 100 | 94 | 0.4 (≈ 0.888 µM) | inhibition at 1.25 µg/mL [11]: 66%
Sc1ncnc2nc[nH]c12 [MERCAPTOPURINE ANHYDROUS] | 0.4 (≈ 2.63 µM) | – | – | – | – | IC50 [15]: 8.5 µg/mL (≈ 55.9 µM)
O=C1Nc2[nH]cnc2C(C#CC2CC2)(C(F)(F)F)N1 (configuration not stated) | > 1 | – | – | – | > 1 | inhibition at 1 µg/mL [16]: 0.8%; inhibition at 1 µg/mL [17]: 0.3%
O=c1nc2c(ncn2Cc2ccccc2)c(C#Cc2ccccc2)n1Cc1ccccc1 | 0.7 (≈ 1.68 µM) | – | 100 | – | 1 (≈ 2.4 µM) | IC50 [18]: < 0.2 µg/mL; MIC [19]: 12.5 µg/mL (≈ 30 µM); inhibition at 1 µg/mL [20]: 90%; inhibition at 1 µg/mL [6]: 48%; MIC [9]: > 10 µg/mL; inhibition at 12.5 µg/mL [21]: 60%; inhibition at 12.5 µg/mL [22]: 95%
O=C1Nc2ncn(Cc3ccccc3)c2C(c2ccccc2)N1Cc1ccccc1 (configuration not stated) | > 10 | – | 48 | – | – | –
CCC1(c2ccccc2)c2ncn(Cc3ccccc3)c2NC(=O)N1Cc1ccccc1 (configuration not stated) | – | – | 80 | – | – | –
CC(C)c1c2ncn(Cc3ccccc3)c2nc(=O)n1Cc1ccccc1 | > 10 | – | 18 | – | – | –
O=c1nc2c(ncn2Cc2ccccc2)c(-c2cccs2)n1Cc1ccccc1 | – | – | – | – | – | MIC [9]: > 10 µg/mL; inhibition at 12.5 µg/mL [23]: 0%
O=C1N(Cc2ccccc2)c2nc[nH]c2C(c2ccccc2)N1Cc1ccccc1 (configuration not stated) | > 10 | – | 32 | – | – | MIC [24]: 10 µg/mL (≈ 25.3 µM)
O=c1nc2c(ncn2Cc2ccccc2)c(C(F)(F)F)n1Cc1ccccc1 | > 10 | – | 11 | – | – | –
CC(C)C1c2ncn(Cc3ccccc3)c2NC(=O)N1Cc1ccccc1 (configuration not stated) | 10 (≈ 27.7 µM) | – | 51 | – | – | –
